Published values pooled from the literature.
Target: Fibroblast growth factor receptor 1 (FGFR1, Homo sapiens, UniProt P11362)

Compound | test | setting | remaining binding [%]
CNC(=O)Nc1ccc2c(c1)CC[C@@]21OC(=O)N(CC(=O)N(Cc2ccc(F)cc2)[C@@H](C)C(F)(F)F)C1=O | cell-free assay, competition with immobilised ligand | 1 µM | 82
N[C@@H]1CCN(c2nccc(-c3cnn4ncccc34)n2)C1 | binding | 1 µM | 96
O=C(c1ccc(Nc2nccc(-c3cc4ccccc4s3)n2)cc1)N1CCC(N2CCCC2)CC1 | binding, competition with immobilised ligand | 1 µM | 88
O=C(O)c1cc(-c2ccc(C3CCNCC3)cc2)c2ccc(-c3ccc(C(F)(F)F)cc3)cc2c1 | cell-free assay, competition with immobilised ligand | 1 µM | 100
O=C(c1ccc(Nc2ncc(Cl)c(-c3ccc(Cl)s3)n2)cc1)N1CCC(N2CCCC2)CC1 | binding, competition with immobilised ligand | 1 µM | 12
Cc1cnn2ncc(-c3ccnc(N(C)C)n3)c2c1 | binding | 1 µM | 100
C[C@H](NC(=O)c1cnc2n1[C@](C)(Cc1ccc(C#N)cc1)C(=O)N2c1cc(Cl)c(F)c(Cl)c1)C(=O)NC1(c2ccccn2)CC1 | cell-free assay, competition with immobilised ligand | 1 µM | 100
COc1cnc(Nc2cccc(S(N)(=O)=O)c2)nc1N1CCN(c2ccccc2)C(=O)C1 | binding, competition with immobilised ligand | 1 µM | 83
c1cnn2ncc(-c3ccnc(N4CCC45COC5)n3)c2c1 | binding | 1 µM | 100
COc1ncc2cc3ccccc3nc2c1C#N | cell-free assay, competition with immobilised ligand | 5 µM | 73
CS(=O)(=O)NCC[C@H](NC(=O)c1cncc2c1cnn2-c1ccc(F)cc1)c1ccnc(S(C)(=O)=O)c1 | cell-free assay, competition with immobilised ligand | 1 µM | 87
O=C(c1ccc(Nc2ncc(Cl)c(-c3cc4ccccc4s3)n2)cc1)N1CCC(N2CCCC2)CC1 | binding, competition with immobilised ligand | 1 µM | 36
CN(C)c1ncc(F)c(-c2cnn3ncccc23)n1 | binding | 1 µM | 100
CC1=C(C#N)[C@@H](c2ccc3[nH]nc(C)c3c2)C(C#N)=C(c2ccc(Cl)cc2)N1 | cell-free assay, competition with immobilised ligand | 1 µM | 86.6
C[C@@H]1CCN(c2nccc(-c3cnn4ncccc34)n2)C1 | binding | 1 µM | 100
FC(F)(F)Oc1cccc(-c2cnc3ccc(-c4ccncc4)nn23)c1 | cell-free assay, competition with immobilised ligand | 5 µM | 72
CN(C)c1nccc(-c2cnc3ncccn23)n1 | binding | 1 µM | 82
CN(C)C(=O)Cn1cc(-c2nc([C@@](C)(c3ccc(-c4cnc(N)nc4)cc3)C3CC3)no2)cn1 | cell-free assay, competition with immobilised ligand | 1 µM | 95
O=C(NCC1CCOCC1)c1n[nH]cc1NC(=O)c1c(F)cccc1F | binding, competition with immobilised ligand | 1 µM | 100
COc1cccc(CNC(=O)c2nc3scc(COCc4ccc(C(=O)O)cc4)c3c(=O)[nH]2)c1 | cell-free assay, competition with immobilised ligand | 1 µM | 86.5
CC1CCCN1c1nccc(-c2cnn3ncccc23)n1 (stereo not shown) | binding | 1 µM | 100
c1cncc(-c2cccc(Nc3nccc(NC4CCCCC4)n3)c2)c1 | binding, competition with immobilised ligand | 10 µM | 14
